# Reference: ChEMBL document CHEMBL1129303, “Potent human immunodeficiency virus type 1 protease inhibitors that utilize noncoded D-amino acids as P2/P3 ligands” (J Med Chem, 1996)
# Values joined by “and” are separate entries in the source; they are usually repeats but may differ in a detail not shown here. Identical values can stand only once.
# Key:
# MT2 = assay: Antiviral activity against MT-2 cells; type: functional, cell-based; conditions: Homo sapiens
# [1] = biological target: Human immunodeficiency virus type 1 protease (Human immunodeficiency virus 1, UniProt Q72874); assay: Inhibitory activity against HIV-1 protease
# CCRF-CEM [2] = assay: Antiviral activity against CEM cells; type: functional, cell-based; conditions: Homo sapiens
# CCRF-CEM [3] = assay: In vitro inhibitory activity against replication of HIV type-1 virus in CEM cells; type: functional, cell-based; conditions: Homo sapiens
# [4] = Maximum plasma concentration in rat upon oral administration of 40 mg/kg; type: ADME, organism-based; design: dose 40 mg/kg, route oral
# Method in brief: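 Fasted (16-18 h) Harlan Sprague-Dawley rats, jugular cannula implanted ≥48 h earlier, gavaged 40 mg/kg in acacia/Tween emulsion, n=2. Plasma from 0-4 h blood draws diluted 1:49 and assayed by HIV protease cleavage of FITC-labelled peptide (5 h, 37 °C, MES pH 5.5) with HPLC quantitation. Inhibitory activity read against a standard curve of parent compound; Cmax is the peak.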
SMILES,IC50 (MT2),IC50 [1],IC50 (CCRF-CEM [2]),IC50 (CCRF-CEM [3]),Cmax [4]
CC(C)(C)NC(=O)c1ccccc1C[C@@H](O)[C@H](Cc1ccccc1)NC(=O)[C@H](CSc1ccc2ccccc2n1)NS(C)(=O)=O,6440 nM,60 nM,5400 nM,–,–
CC(C)(C)NC(=O)c1ccccc1C[C@@H](O)[C@H](Cc1ccccc1)NC(=O)[C@H](CSc1ccccc1)NS(C)(=O)=O,2750 nM,44 nM,4370 nM,–,–
CC(C)(C)NC(=O)c1ccccc1C[C@@H](O)[C@H](Cc1ccccc1)NC(=O)[C@@H](N)CC(=O)OCc1ccccc1,–,> 1000 nM,–,–,–
CC(=O)N[C@@H](CSc1ccccc1)C(=O)N[C@@H](Cc1ccccc1)[C@H](O)Cc1ccccc1C(=O)NC(C)(C)C,11300 nM,220 nM,5400 nM,–,–
CC(C)(C)NC(=O)c1ccccc1C[C@@H](O)[C@H](Cc1ccccc1)NC(=O)[C@H](CSc1ccc2ccccc2c1)NS(C)(=O)=O,800 nM,1.8 nM,530 nM,–,–
CC(C)(C)NC(=O)c1ccccc1C[C@@H](O)[C@H](Cc1ccccc1)NC(=O)[C@H](C[S+]([O-])c1cccc2ccccc12)NS(C)(=O)=O (stereo partly drawn),6 nM,0.45 nM,< 0.5 nM,0.8 nM,< 250 ng/mL
CC(C)(C)NC(=O)c1ccccc1C[C@@H](O)[C@H](Cc1ccccc1)NC(=O)[C@H](C[S+]([O-])c1ccccc1)NS(C)(=O)=O (stereo partly drawn),500 nM,1.9 nM,100 nM,–,–
CCCC(=O)N[C@@H](CC(=O)OCc1ccccc1)C(=O)N[C@@H](Cc1ccccc1)[C@H](O)Cc1ccccc1C(=O)NC(C)(C)C,24200 nM,323 nM,8700 nM,–,–
CC(C)(C)NC(=O)c1ccccc1C[C@@H](O)[C@H](Cc1ccccc1)NC(=O)[C@H](CS(=O)(=O)c1cccc2ccccc12)NS(C)(=O)=O,8.8 nM,0.44 nM,< 0.5 nM,49 nM,–
COc1ccc(SC[C@H](NS(C)(=O)=O)C(=O)N[C@@H](Cc2ccccc2)[C@H](O)Cc2ccccc2C(=O)NC(C)(C)C)cc1,1910 nM,16 nM,1800 nM,–,–
CC(C)(C)NC(=O)c1ccccc1C[C@@H](O)[C@H](Cc1ccccc1)NC(=O)[C@H](C[S+]([O-])c1ccc(F)cc1)NS(C)(=O)=O (stereo partly drawn),900 nM,0.38 nM,165 nM,–,2200 ng/mL
CC(C)(C)NC(=O)c1ccccc1C[C@@H](O)[C@H](Cc1ccccc1)NC(=O)[C@H](CSc1ccccn1)NS(C)(=O)=O,–,910 nM,–,–,–
CC(C)(C)NC(=O)c1ccccc1C[C@@H](O)[C@H](Cc1ccccc1)NC(=O)[C@H](CSc1ccc(F)cc1)NS(C)(=O)=O,2880 nM,4.4 nM,2130 nM,–,–
CC(C)(C)NC(=O)c1ccccc1C[C@@H](O)[C@H](Cc1ccccc1)NC(=O)[C@H](CS(=O)(=O)c1ccc2ccccc2n1)NS(C)(=O)=O,5 nM,0.3 nM,< 0.5 nM,12 nM,< 100 ng/mL
COc1ccc(S(=O)(=O)C[C@H](NS(C)(=O)=O)C(=O)N[C@@H](Cc2ccccc2)[C@H](O)Cc2ccccc2C(=O)NC(C)(C)C)cc1,150 nM,2.4 nM,54 nM,107 nM,< 300 ng/mL
CCC(=O)N[C@@H](CC(=O)OCc1ccccc1)C(=O)N[C@@H](Cc1ccccc1)[C@H](O)Cc1ccccc1C(=O)NC(C)(C)C,9880 nM,73 nM,5200 nM,–,–
CC(C)(C)NC(=O)c1ccccc1C[C@@H](O)[C@H](Cc1ccccc1)NC(=O)[C@H](CS(=O)(=O)c1ccccc1)NS(C)(=O)=O,176 nM,5.7 nM,72 nM,83 nM,< 300 ng/mL
CC(=O)N[C@@H](C[S+]([O-])c1ccc2ccccc2n1)C(=O)N[C@@H](Cc1ccccc1)[C@H](O)Cc1ccccc1C(=O)NC(C)(C)C (stereo partly drawn),180 nM,0.25 nM,72 nM,–,–

SMILES,IC50 (MT2),IC50 [1],IC50 (CCRF-CEM [2]),IC50 (CCRF-CEM [3]),Cmax [4]
CC(C)(C)NC(=O)c1ccccc1C[C@@H](O)[C@H](Cc1ccccc1)NC(=O)[C@H](C[S+]([O-])c1ccc2ccccc2c1)NS(C)(=O)=O (stereo partly drawn),4.3 nM,3.5 nM,< 0.5 nM,6.7 nM,330 ng/mL
CC(C)(C)NC(=O)c1ccccc1C[C@@H](O)[C@H](Cc1ccccc1)NC(=O)[C@H](CS(=O)(=O)Cc1ccccc1)NS(C)(=O)=O,730 nM,19.4 nM,800 nM,–,–
CC(C)(C)NC(=O)c1ccccc1C[C@@H](O)[C@H](Cc1ccccc1)NC(=O)[C@H](CS(=O)(=O)c1ccccn1)NS(C)(=O)=O,–,22 nM,–,–,–
CC(C)(C)NC(=O)c1ccccc1C[C@@H](O)[C@H](Cc1ccccc1)NC(=O)[C@H](C[S+]([O-])c1ccccn1)NS(C)(=O)=O (stereo partly drawn),770 nM,19.3 nM and 7.9 nM,330 nM,474 nM,< 200 ng/mL
CC(C)(C)NC(=O)c1ccccc1C[C@@H](O)[C@H](Cc1ccccc1)NC(=O)[C@H](CS(=O)(=O)c1ccc(Cl)cc1)NS(C)(=O)=O,24 nM,0.34 nM,138 nM,16 nM,< 300 ng/mL
CC(C)(C)NC(=O)c1ccccc1C[C@@H](O)[C@H](Cc1ccccc1)NC(=O)[C@H](CS(=O)(=O)c1ccc(C(F)(F)F)cc1)NS(C)(=O)=O,450 nM,2 nM,204 nM,646 nM,< 300 ng/mL
CC(=O)N[C@@H](CS(=O)(=O)c1ccc2ccccc2n1)C(=O)N[C@@H](Cc1ccccc1)[C@H](O)Cc1ccccc1C(=O)NC(C)(C)C,–,0.28 nM,–,59 nM,–
CC(C)(C)NC(=O)c1ccccc1C[C@@H](O)[C@H](Cc1ccccc1)NC(=O)C(CS(=O)(=O)c1ccc2ccccc2n1)NS(C)(=O)=O (stereo partly drawn),3030 nM,2.8 nM,2060 nM,5780 nM,–
Cn1nnnc1SC[C@H](NS(C)(=O)=O)C(=O)N[C@@H](Cc1ccccc1)[C@H](O)Cc1ccccc1C(=O)NC(C)(C)C,9260 nM,17.5 nM,6680 nM,–,–
CC(=O)N[C@@H](CS(=O)(=O)c1ccccc1)C(=O)N[C@@H](Cc1ccccc1)[C@H](O)Cc1ccccc1C(=O)NC(C)(C)C,820 nM,20 nM,815 nM,–,–
CC(=O)N[C@@H](CSc1ccc2ccccc2n1)C(=O)N[C@@H](Cc1ccccc1)[C@H](O)Cc1ccccc1C(=O)NC(C)(C)C,–,14.7 nM,–,–,–
CC(=O)N[C@@H](CS(=O)(=O)c1ccc2ccccc2c1)C(=O)N[C@@H](Cc1ccccc1)[C@H](O)Cc1ccccc1C(=O)NC(C)(C)C,31 nM,0.32 nM,11 nM,–,< 100 ng/mL
CC(C)(C)NC(=O)c1ccccc1C[C@@H](O)[C@H](Cc1ccccc1)NC(=O)[C@H](CSc1ccc(C(F)(F)F)cc1)NS(C)(=O)=O,5910 nM,170 nM,2930 nM,–,–
CC(C)(C)NC(=O)c1ccccc1C[C@@H](O)[C@H](Cc1ccccc1)NC(=O)[C@H](CS(=O)(=O)c1ccc(F)cc1)NS(C)(=O)=O,440 nM,0.77 nM,59 nM,32 nM,< 300 ng/mL
Cn1nnnc1[S+]([O-])C[C@H](NS(C)(=O)=O)C(=O)N[C@@H](Cc1ccccc1)[C@H](O)Cc1ccccc1C(=O)NC(C)(C)C (stereo partly drawn),–,2.1 nM,–,5010 nM,490 ng/mL
CC(C)(C)NC(=O)c1ccccc1C[C@@H](O)[C@H](Cc1ccccc1)NC(=O)[C@H](CSc1cccc2ccccc12)NS(C)(=O)=O,760 nM,1.2 nM,270 nM,323 nM,–
CC(C)(C)NC(=O)c1ccccc1C[C@@H](O)[C@H](Cc1ccccc1)NC(=O)[C@H](C[S+]([O-])c1ccc(C(F)(F)F)cc1)NS(C)(=O)=O (stereo partly drawn),116 nM,2.3 nM,53 nM,–,< 200 ng/mL
CC(C)(C)NC(=O)c1ccccc1C[C@@H](O)[C@H](Cc1ccccc1)NC(=O)[C@H](CSCc1ccccc1)NS(C)(=O)=O,926 nM,14.7 nM,1650 nM,–,–
